Data: paper PMC7551138 (Alzheimer's & Dementia : Translational Research & Clinical …, 2020)

How the values were obtained:
healthy elderly subjects [1] = assay: Visual analogue scales; assay type: in vivo, human; conditions: 22 mg b.i.d. intranasal 7 days; vs placebo, mean (confidence interval)
Procedure, shortened: (§1)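 NeuroCart tests were repeated over time during the 7-day b.i.d. intranasal dosing: eye movements, N-back with 3 working-memory-load conditions, pharmaco-EEG, and 100-mm VAS (Bond and Lader mood/alertness/calmness; nausea). In the 22 mg cohort, EEG at 30 min and 3 h post-dose was dropped. Analysis was mixed-model ANOVA (treatment, time, treatment×time fixed; subject random; baseline covariate), giving LSM difference versus placebo with CI.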

healthy elderly subjects [2] = assay: N‐back test; assay type: in vivo, human; conditions: vs placebo, mean (confidence interval)
Procedure, shortened: as §1

healthy elderly subjects [3] = assay: Visual verbal learning test; assay type: in vivo, human; conditions: for VVLT Delayed word recall correct / VVLT Delayed word recognition RT correct / VVLT Delayed word recognition correct / VVLT Word recall correct 1 / VVLT Word recall correct 2 / VVLT Word recall correct 3: vs placebo, mean (confidence interval)
Procedure, shortened: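 Thirty words were shown repeatedly, with immediate recall after each presentation. After 30 min, delayed recall and recognition among distractor words were tested. This test was not repeated within a day. Analysis was mixed-model ANOVA (treatment, day, treatment×day fixed; subject random), giving LSM difference versus placebo with CI.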

healthy elderly subjects [4] = assay: Pharmaco‐electroencephalography; assay type: in vivo, human; conditions: for EEG Delta Fz‐Cz closed (uV^2/Hz) / EEG Delta Fz‐Cz open (uV^2/Hz) / EEG Delta Pz‐O1 closed (uV^2/Hz) / EEG Delta Pz‐O1 open (uV^2/Hz) / EEG Delta Pz‐O2 closed (uV^2/Hz) / EEG Delta Pz‐O2 open (uV^2/Hz): vs placebo, mean (confidence interval)
Procedure, shortened: as §1

healthy elderly subjects [5] = assay: PK‐PD analysis, nonlinear mixed‐effect modeling of adaptive tracking; assay type: in vivo, human
Procedure, shortened: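 Nonlinear mixed-effects PK-PD modelling used plasma and CSF data from this study plus earlier first-in-human data. Oral comparator data were dose-corrected. […] models linked plasma concentration of the active cleavage product to adaptive tracking, testing direct-effect, turnover and effect-compartment forms. Inter-individual and inter-occasion variability were assessed. Covariates were added stepwise at p<0.01, then removed by backward elimination at p<0.001. Emax and EC50 (mg/L) are given with 95% CI.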

[6] = intranasal 20.0 mg/kg; cited from earlier work
[7] = cited from earlier work
[8] = 5.5 mg b.i.d. intranasal 7 days

With `COc1ccc2c3c1O[C@H]1C[C@@H](OC(=O)c4ccccc4)C=C[C@@]31CCN(C)C2` [Gln‐1062] the “VAS Mood” value (healthy elderly subjects [1]) was −0.68 (−3.66, 2.29) P = 0.6455 mm, the “N‐back corr‐incorr/total 1” value (healthy elderly subjects [2]; [8]) was 0.026 (−0.026, 0.078) P = 0.3186 and the “N‐back corr‐incorr/total 2” value (healthy elderly subjects [2]; [8]) was −0.002 (−0.068, 0.064) P = 0.9575. The “N‐back mean RT 2 back” value (healthy elderly subjects [2]; [8]) was −45.6 (−99.3, 8.2) P = 0.0944 msec, the “N‐back corr‐incorr/total 1” value (healthy elderly subjects [2]; 11 mg b.i.d. intranasal 7 days) was 0.027 (−0.023, 0.076) P = 0.2811 and the “N‐back corr‐incorr/total 2” value (healthy elderly subjects [2]; 11 mg b.i.d. intranasal 7 days) was −0.016 (−0.081, 0.049) P = 0.6231. The “N‐back mean RT 1 back” value (healthy elderly subjects [2]; 11 mg b.i.d. intranasal 7 days) was 6.1 (−39.6, 51.8) P = 0.7893 msec, the “N‐back corr‐incorr/total 1” value (healthy elderly subjects [2]; 22 mg b.i.d. intranasal 7 days) was 0.020 (−0.029, 0.069) P = 0.4242 and the “N‐back corr‐incorr/total 2” value (healthy elderly subjects [2]; 22 mg b.i.d. intranasal 7 days) was 0.036 (−0.028, 0.099) P = 0.2661. For the same compound, the “N‐back mean RT 1 back” value (healthy elderly subjects [2]; 22 mg b.i.d. intranasal 7 days) was −24.4 (−67.1, 18.3) P = 0.2558 msec, the “N‐back mean RT 2 back” value (healthy elderly subjects [2]; 22 mg b.i.d. intranasal 7 days) was −71.4 (−126.4,−16.3) P = 0.0123 msec and the “VVLT Delayed word recall correct” value (healthy elderly subjects [3]; [8]) was 0.36 (−2.02, 2.73) P = 0.7624. For the same compound, the “VVLT Delayed word recognition RT correct” value (healthy elderly subjects [3]; [8]) was −49.93 (−166.97, 67.10) P = 0.3944 msec, the “VVLT Delayed word recognition correct” value (healthy elderly subjects [3]; [8]) was −2.60 (−6.60, 1.40) P = 0.1967 and the “VVLT Word recall correct 1” value (healthy elderly subjects [3]; [8]) was 0.36 (−1.31, 2.03) P = 0.6635. The “VVLT Word recall correct 2” value (healthy elderly subjects [3]; [8]) was −0.45 (−2.44, 1.55) P = 0.6545, the “VVLT Word recall correct 3” value (healthy elderly subjects [3]; [8]) was −0.12 (−2.42, 2.17) P = 0.9136 and the “VVLT Delayed word recall correct” value (healthy elderly subjects [3]; 11 mg b.i.d. intranasal 7 days) was −0.73 (−3.15, 1.70) P = 0.5486. The “VVLT Delayed word recognition RT correct” value (healthy elderly subjects [3]; 11 mg b.i.d. intranasal 7 days) was −30.91 (−150.24, 88.41) P = 0.6041 msec, the “VVLT Delayed word recognition correct” value (healthy elderly subjects [3]; 11 mg b.i.d. intranasal 7 days) was −2.19 (−6.24, 1.87) P = 0.2825 and the “VVLT Word recall correct 1” value (healthy elderly subjects [3]; 11 mg b.i.d. intranasal 7 days) was 0.62 (−1.07, 2.32) P = 0.4608. For the same compound, the “VVLT Word recall correct 2” value (healthy elderly subjects [3]; 11 mg b.i.d. intranasal 7 days) was −0.63 (−2.65, 1.40) P = 0.5370, the “VVLT Word recall correct 3” value (healthy elderly subjects [3]; 11 mg b.i.d. intranasal 7 days) was −0.89 (−3.23, 1.44) P = 0.4444 and the “VVLT Delayed word recall correct” value (healthy elderly subjects [3]; 22 mg b.i.d. intranasal 7 days) was 0.48 (−1.89, 2.86) P = 0.6838. The “VVLT Delayed word recognition RT correct” value (healthy elderly subjects [3]; 22 mg b.i.d. intranasal 7 days) was −120.03 (−237.07,−3.00) P = 0.0447 msec, the “VVLT Delayed word recognition correct” value (healthy elderly subjects [3]; 22 mg b.i.d. intranasal 7 days) was −0.43 (−4.43, 3.57) P = 0.8291 and the “VVLT Word recall correct 1” value (healthy elderly subjects [3]; 22 mg b.i.d. intranasal 7 days) was −0.12 (−1.79, 1.54) P = 0.8816. The “VVLT Word recall correct 2” value (healthy elderly subjects [3]; 22 mg b.i.d. intranasal 7 days) was −0.01 (−2.00, 1.99) P = 0.9959, the “VVLT Word recall correct 3” value (healthy elderly subjects [3]; 22 mg b.i.d. intranasal 7 days) was 0.99 (−1.30, 3.29) P = 0.3883 and the “effects on VVLT, eye movements and VAS mood, calmness, alertness and nausea” value (healthy elderly subjects [3]; compared with placebo) was “No significant and consistent effects”. For the same compound, the “EEG Delta Fz‐Cz closed (uV^2/Hz)” value (healthy elderly subjects [4]; [8]) was −1.8% (−30.4%, 38.5%) P = 0.9140, the “EEG Delta Fz‐Cz open (uV^2/Hz)” value (healthy elderly subjects [4]; [8]) was −13.6% (−35.0%, 14.8%) P = 0.3010 and the “EEG Delta Pz‐O1 closed (uV^2/Hz)” value (healthy elderly subjects [4]; [8]) was −3.1% (−36.1%, 46.9%) P = 0.8765. The “EEG Delta Pz‐O1 open (uV^2/Hz)” value (healthy elderly subjects [4]; [8]) was −12.9% (−39.4%, 25.1%) P = 0.4391, the “EEG Delta Pz‐O2 closed (uV^2/Hz)” value (healthy elderly subjects [4]; [8]) was −13.4% (−39.2%, 23.5%) P = 0.4151 and the “EEG Delta Pz‐O2 open (uV^2/Hz)” value (healthy elderly subjects [4]; [8]) was 3.1% (−23.8%, 39.4%) P = 0.8382. The “EEG Delta Fz‐Cz closed (uV^2/Hz)” value (healthy elderly subjects [4]; 11 mg b.i.d. intranasal 7 days) was −14.8% (−37.6%, 16.4%) P = 0.3023, the “EEG Delta Fz‐Cz open (uV^2/Hz)” value (healthy elderly subjects [4]; 11 mg b.i.d. intranasal 7 days) was −2.5% (−25.2%, 27.0%) P = 0.8435 and the “EEG Delta Pz‐O1 closed (uV^2/Hz)” value (healthy elderly subjects [4]; 11 mg b.i.d. intranasal 7 days) was −12.4% (−41.5%, 31.2%) P = 0.5079. For the same compound, the “EEG Delta Pz‐O1 open (uV^2/Hz)” value (healthy elderly subjects [4]; 11 mg b.i.d. intranasal 7 days) was −5.4% (−33.6%, 34.6%) P = 0.7474, the “EEG Delta Pz‐O2 closed (uV^2/Hz)” value (healthy elderly subjects [4]; 11 mg b.i.d. intranasal 7 days) was −0.4% (−28.5%, 38.7%) P = 0.9799 and the “EEG Delta Pz‐O2 open (uV^2/Hz)” value (healthy elderly subjects [4]; 11 mg b.i.d. intranasal 7 days) was 3.7% (−21.2%, 36.6%) P = 0.7851. The “EEG delta power at the frontal and parietal locations” value (healthy elderly subjects [4]; 22 mg) was “significantly decreased”, the “EEG Delta Fz‐Cz closed (uV^2/Hz)” value (healthy elderly subjects [4]; 22 mg b.i.d. intranasal 7 days) was −19.8% (−35.7%,−0.1%) P = 0.0495 and the “EEG Delta Fz‐Cz open (uV^2/Hz)” value (healthy elderly subjects [4]; 22 mg b.i.d. intranasal 7 days) was −30.1% (−48.3%,−5.3%) P = 0.0235. For the same compound, the “EEG Delta Pz‐O1 closed (uV^2/Hz)” value (healthy elderly subjects [4]; 22 mg b.i.d. intranasal 7 days) was −27.4% (−46.1%,−2.1%) P = 0.0369, the “EEG Delta Pz‐O1 open (uV^2/Hz)” value (healthy elderly subjects [4]; 22 mg b.i.d. intranasal 7 days) was −29.1% (−45.3%,−8.0%) P = 0.0126 and the “EEG Delta Pz‐O2 closed (uV^2/Hz)” value (healthy elderly subjects [4]; 22 mg b.i.d. intranasal 7 days) was −21.5% (−35.1%, −5.0%) P = 0.0154. The “EEG Delta Pz‐O2 open (uV^2/Hz)” value (healthy elderly subjects [4]; 22 mg b.i.d. intranasal 7 days) was −16.5% (−33.4%, 4.8%) P = 0.1128, the “maximum increase (Emax) of adaptive tracking” value (healthy elderly subjects [5]; direct effect model on galantamine plasma concentration, 95% CI 1.15–5.90) was 1.91 and the “concentration resulting in half of the maximum (EC50), adaptive tracking” value (healthy elderly subjects [5]; galantamine plasma concentration, direct effect model, by drug dosed) was 0.0231 µg/mL. The “blood‐to‐brain ratio” value [6] was 10.2 mg/kg, the “tolerability compared with 16 mg oral galantamine and other ChEIs” value ([7]; 22 mg) was “better tolerated” and the “sustained attention (adaptive tracking) and verbal memory (VVLT)” value ([7]; 5.5, 11, 22, 33 and 44 mg) was “dose‐dependent improvements”.
